According to ChEMBL document CHEMBL1137663, “Evaluation of tigecycline penetration into colon wall tissue and epithelial lining fluid using a population pharmacokinetic model and Monte Carlo simulation” (Antimicrob Agents Chemother, 2007):

Legend:
[1] = Protein binding in human serum; format: ADME, cell-free; details: read-out: PB (converted)
[2] = Penetration ratio, ratio of AUC (0 to 24 hrs) for human epithelial lining fluid to AUC (0 to 24 hrs) for human serum at 75th AUC percentile curve; format: ADME, tissue-based
Method in brief: (§1)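 Penetration was expressed as steady-state tissue (colon wall or ELF) AUC0-24 divided by serum AUC0-24. AUCs came from the population model, by direct simulation with the mean parameter vector and by Monte Carlo simulation using the parameter distribution.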

[3] = Penetration ratio, ratio of AUC (0 to 24 hrs) for human epithelial lining fluid to AUC (0 to 24 hrs) for human serum at 5th AUC percentile curve; format: ADME, tissue-based; method in brief: as §1
[4] = Volume of distribution in human serum; format: ADME, organism-based
Method in brief: (§2)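 Serum, ELF and colon wall concentrations were fitted simultaneously in BigNPAG. One specific-volume term estimated all tissue compartment volumes. Individual Bayesian estimates were obtained with the population-of-one utility.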

[5] = Penetration ratio, ratio of AUC (0 to 24 hrs) for human colon wall tissue to AUC (0 to 24 hrs) for human serum at 5th AUC percentile curve; format: ADME; method in brief: as §1
[6] = Penetration ratio, ratio of AUC (0 to 24 hrs) for human epithelial lining fluid to AUC (0 to 24 hrs) for human serum at 50th AUC percentile curve; format: ADME, tissue-based; method in brief: as §1
[7] = Penetration ratio, ratio of AUC (0 to 24 hrs) for human colon wall tissue to AUC (0 to 24 hrs) for human serum at 50th AUC percentile curve; format: ADME; method in brief: as §1
[8] = AUC (0 to 24 hrs) in human colon wall tissue at 5th AUC percentile curve; format: ADME, tissue-based; parameters: time < 24 hr
Method in brief: (§3)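 Study 2: a single 100-mg i.v. dose was infused over about 30 min. Colon wall was collected about 4, 8, 12 or 24 h after the infusion started. Tissue (0.20-g aliquot) was homogenized with deuterated internal standard in acetonitrile, then assayed by LC-MS/MS. Data were comodeled with serum from all five studies in BigNPAG. Monte Carlo simulation gave steady-state AUC0-24 percentiles.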

[9] = AUC (0 to 24 hrs) in human serum at 25th AUC percentile curve; format: ADME, cell-free; parameters: time < 24 hr
Method in brief: (§4)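 Serum came from five studies. Study 1: serial samples over 24 h after the last of seven i.v. doses. Study 2: samples after a single 100-mg infusion. Studies 3-5: patients on 100 mg then 50 mg q12h for 5-14 days, sampled predose, at end of infusion, and at 3 and 6 h. Assay was LC-MS/MS. Population modeling plus Monte Carlo simulation gave steady-state AUC0-24 percentiles.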

[10] = AUC (0 to 24 hrs) in human epithelial lining fluid at 95th AUC percentile curve; format: ADME, tissue-based; parameters: time < 24 hr
Method in brief: (§5)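 Study 1: 100-mg i.v. loading dose, then 50 mg i.v. every 12 h through day 4 (seven 30-min infusions). Drug was measured in BAL fluid by LC-MS/MS. ELF concentration was derived by urea dilution, using BAL and serum urea drawn at bronchoscopy. Values were comodeled with serum data in a population model, and Monte Carlo simulation gave steady-state AUC0-24 percentiles.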

[11] = Penetration ratio, ratio of AUC (0 to 24 hrs) for human epithelial lining fluid to AUC (0 to 24 hrs) for human serum at 95th AUC percentile curve; format: ADME, tissue-based; method in brief: as §1
[12] = AUC (0 to 24 hrs) in human epithelial lining fluid at 50th AUC percentile curve; format: ADME, tissue-based; parameters: time < 24 hr; method in brief: as §5
[13] = AUC (0 to 24 hrs) in human colon wall tissue at 50th AUC percentile curve; format: ADME, tissue-based; parameters: time < 24 hr; method in brief: as §3
[14] = Penetration ratio, ratio of AUC (0 to 24 hrs) for human colon wall tissue to AUC (0 to 24 hrs) for human serum at 25th AUC percentile curve; format: ADME; method in brief: as §1
[15] = Penetration ratio, ratio of AUC (0 to 24 hrs) for human epithelial lining fluid to AUC (0 to 24 hrs) for human serum at 25th AUC percentile curve; format: ADME, tissue-based; method in brief: as §1
[16] = AUC (0 to 24 hrs) in human colon wall tissue at 95th AUC percentile curve; format: ADME, tissue-based; parameters: time < 24 hr; method in brief: as §3
[17] = AUC (0 to 24 hrs) in human serum at 75th AUC percentile curve; format: ADME, cell-free; parameters: time < 24 hr; method in brief: as §4
[18] = AUC (0 to 24 hrs) in human serum at 95th AUC percentile curve; format: ADME, cell-free; parameters: time < 24 hr; method in brief: as §4
[19] = AUC (0 to 24 hrs) in human epithelial lining fluid at 5th AUC percentile curve; format: ADME, tissue-based; parameters: time < 24 hr; method in brief: as §5
[20] = AUC (0 to 24 hrs) in human serum at 5th AUC percentile curve; format: ADME, cell-free; parameters: time < 24 hr; method in brief: as §4
[21] = Penetration ratio, ratio of AUC (0 to 24 hrs) for human colon wall tissue to AUC (0 to 24 hrs) for human serum at 95th AUC percentile curve; format: ADME; method in brief: as §1
[22] = Clearance in human serum; format: ADME, organism-based; method in brief: as §2
[23] = Volume of distribution in human lung; format: ADME, organism-based; method in brief: as §2
[24] = AUC (0 to 24 hrs) in human epithelial lining fluid at 75th AUC percentile curve; format: ADME, tissue-based; parameters: time < 24 hr; method in brief: as §5
[25] = AUC (0 to 24 hrs) in human colon wall tissue at 75th AUC percentile curve; format: ADME, tissue-based; parameters: time < 24 hr; method in brief: as §3
[26] = Volume of distribution in human colon wall tissue; format: ADME, organism-based; method in brief: as §2
[27] = AUC (0 to 24 hrs) in human epithelial lining fluid at 25th AUC percentile curve; format: ADME, tissue-based; parameters: time < 24 hr; method in brief: as §5
[28] = Penetration ratio, ratio of AUC (0 to 24 hrs) for human colon wall tissue to AUC (0 to 24 hrs) for human serum at 75th AUC percentile curve; format: ADME; method in brief: as §1
[29] = AUC (0 to 24 hrs) in human colon wall tissue at 25th AUC percentile curve; format: ADME, tissue-based; parameters: time < 24 hr; method in brief: as §3
[30] = AUC (0 to 24 hrs) in human serum at 50th AUC percentile curve; format: ADME, cell-free; parameters: time < 24 hr; method in brief: as §4

Question: Which fraction unbound [1] does the source give for `CN(C)c1cc(NC(=O)CNC(C)(C)C)c(O)c2c1C[C@H]1C[C@H]3[C@H](N(C)C)C(O)=C(C(N)=O)C(=O)[C@@]3(O)C(O)=C1C2=O` [TIGECYCLINE] here?
Answer: 0.29

Question: What about the Kp [2] of the same compound?
Answer: 2.45

Question: What about the Kp [3] of the same compound?
Answer: 0.561

Question: And the Vd [4]?
Answer: 30.9 L

Question: And the Kp [5]?
Answer: 0.16

Question: What about the Kp [6] of the same compound?
Answer: 1.15

Question: What about the Kp [7] of the same compound?
Answer: 1.73

Question: What about the AUC(0-t) at 24 h [8] of the same compound?
Answer: 1.65 µg·h/mL

Question: And the AUC(0-t) at 24 h [9]?
Answer: 5.09 µg·h/mL

Question: And the AUC(0-t) at 24 h [10]?
Answer: 32.4 µg·h/mL

Question: What about the Kp [11] of the same compound?
Answer: 5.23

Question: And the AUC(0-t) at 24 h [12]?
Answer: 9.03 µg·h/mL

Question: What about the AUC(0-t) at 24 h [13] of the same compound?
Answer: 15.6 µg·h/mL

Question: And the Kp [14]?
Answer: 0.683

Question: And the Kp [15]?
Answer: 0.823

Question: What about the AUC(0-t) at 24 h [16] of the same compound?
Answer: 3370 µg·h/mL

Question: And the AUC(0-t) at 24 h [17]?
Answer: 8.72 µg·h/mL

Question: And the AUC(0-t) at 24 h [18]?
Answer: 18.5 µg·h/mL

Question: And the AUC(0-t) at 24 h [19]?
Answer: 4.3 µg·h/mL

Question: And the AUC(0-t) at 24 h [20]?
Answer: 4.84 µg·h/mL

Question: What about the Kp [21] of the same compound?
Answer: 199

Question: And the clearance [22]?
Answer: 243 mL/min

Question: What about the Vd [23] of the same compound?
Answer: 35.2 L

Question: What about the AUC(0-t) at 24 h [24] of the same compound?
Answer: 22.3 µg·h/mL

Question: And the AUC(0-t) at 24 h [25]?
Answer: 30.4 µg·h/mL

Question: And the Vd [26]?
Answer: 50.5 L

Question: And the AUC(0-t) at 24 h [27]?
Answer: 5.19 µg·h/mL

Question: What about the Kp [28] of the same compound?
Answer: 3.91

Question: What about the AUC(0-t) at 24 h [29] of the same compound?
Answer: 6.44 µg·h/mL

Question: And the AUC(0-t) at 24 h [30]?
Answer: 6.16 µg·h/mL
